# Apaf-1 act = activators of human Apaf-1 apoptosome, primary screen, biochemical, DEVD-Rh110 fluorescence, uHTS | Apaf-1 apoptosome caspase-3 activation; stronger effect = lower value | activity change, negative = activation, % at 20 µM | actives 0.31% (n = 330,000);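 active = activity change at or below -40% at 20 µM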
#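 system = biochemical Apaf-1 apoptosome reconstitution | buffer or medium = 20 mM HEPES pH 7.5 with CHAPS, BSA | also added = dATP and cytochrome c as apoptosome triggers, (Z-DEVD)2-Rh110 substrate | incubation = 30 min compound preincubation and 50 min reaction, both room temperature | measured by = fluorescence, 540 nm emission, 480 nm excitation | read-out basis = Caspase-3 cleavage activity downstream of Apaf-1 activation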
# A number is an active result; i = inactive. Only a sample is shown.
SMILES,Apaf-1 act
CC/C(=C(\c1ccccc1)c1ccc(OCCN(C)C)cc1)c1ccccc1,i
O=C1C=C(Nc2ccccc2)c2ccccc2C1=O,i
O=C(Nc1nc2c(Cl)cccc2s1)c1ccc([N+](=O)[O-])o1,-119.8
COc1ccc(-c2cc(C(F)(F)F)n3ncc(C(=O)NCC4CCCO4)c3n2)cc1OC (configuration not stated),-495.9
Nc1nn2c(-c3ccccc3)cc(=O)[nH]c2c1N=Nc1ccc(O)cc1,i
CN(Cc1ccccn1)C(=O)c1ccc2nc(Cc3cccc(Cl)c3)oc2c1,-115.6
CCCCCCOC(=O)C[N+](C)(C)CCOC1CC2CCC1(C)C2(C)C (configuration not stated),i
CCN(CC)c1ccc(/C=C/c2nc3ccccc3s2)cc1,-304.8
O=[N+]([O-])c1ccc(O)c(C=Nc2cccc3ncccc23)c1,i
COc1ccc(OC)c2sc(N(CCCN(C)C)C(=O)c3ccc(S(=O)(=O)N4CCc5ccccc5C4)cc3)nc12,i
CCCCc1oc2ccccc2c1C(=O)c1cc(I)c(OCCN(CC)CC)c(I)c1,i
O=C(CN1CCc2cc3c(cc2C1)OCCCO3)Nc1cccc([N+](=O)[O-])c1,i
CCN(CC)S(=O)(=O)c1cccc(NC(=O)C2SC(=Nc3ccc(C)cc3C)C(C(=O)NCC3CCCO3)=C2N)c1 (configuration not stated),i
COc1ccc2c(c1)Cc1sc(NC(=O)c3cccs3)nc1-2,i
Cc1c(C#N)c(=O)oc2ccc3ccccc3c12,-97.5
O=C(O)c1cccc(NC2=C(n3nnc4ccccc43)C(=O)c3ccccc3C2=O)c1,i
O=c1cc(N/N=C/c2ccccc2)[nH]c(=O)[nH]1,i
COC(=O)C1=C(C)N(Cc2ccccc2)C(=NCc2ccccc2)N[C@H]1c1cccc(F)c1,i
Cc1coc2c1C(=O)C(=O)c1c-2ccc2c1CCCC2(C)C,i
CCCn1nc(C(=O)Nc2ccc(-n3cnnn3)cc2)c2ccccc2c1=O,i
CCOc1ccc(NC(=S)Nc2cccc3ccccc23)cc1,i
CC1(C)C=C2C(=NN(c3ccccc3)C(N)=C2C#N)CO1,i
CC(C)(C)CC(C)(C)c1ccc(OCCOCC[N+](C)(C)Cc2ccccc2)cc1,i
COc1ccc(-c2c(C#Cc3ccc(N(C)C)cc3)c3ccccc3n2C)cc1,i
CCCOc1ccc(C2C(C(=O)c3ccco3)=C(O)C(=O)N2CCN2CCOCC2)cc1OC (configuration not stated),-492.2
SMILES,Apaf-1 act
COc1cccc(-c2nnc(SC(C(=O)c3c[nH]c4ccccc34)c3ccccc3)n2C)c1 (configuration not stated),i
O=C(N/N=C\c1ccc(-c2ccccc2[N+](=O)[O-])o1)C1COc2cc3ccccc3cc2O1 (configuration not stated),i
COc1cccc2c1C(=O)c1c(O)c3c(c(O)c1C2=O)C[C@@](O)(C(=O)CO)C[C@@H]3O[C@H]1C[C@H](N)[C@@H](O)[C@H](C)O1,i
CC1CCCCN1S(=O)(=O)c1ccc(C(=O)N(CCCN(C)C)c2nc3ccc(Br)cc3s2)cc1 (configuration not stated),i
COc1cc(/C=C2/C(=O)N(c3cccc(Br)c3)N=C2C)cc(OC)c1O,i
CCCCn1c(NC(=O)c2ccc(F)cc2)c(C#N)c2nc3ccccc3nc21,i
O=C(Nc1ccc2nc(-c3ccco3)c(-c3ccco3)nc2c1)NC1CC1,i
N#CCCN(C(=O)COC(=O)C12CC3CC(CC(O)(C3)C1)C2)c1ccc(F)cc1,i
CN1CCc2nc(SCc3ccc(Cl)cc3)c(C#N)c(-c3cccs3)c2C1,i
NC1=NC[C@@H](CC2CCCCC2)N1CCc1cc(C(F)(F)F)cc(C(F)(F)F)c1,i
O=C(C[C@H]1C[C@H](C(=O)N2CCOCC2)[C@@]2(CCC3CCCC3)c3[nH]c4ccc(Cl)cc4c3CCN2C1=O)NCCCn1ccnc1,i
CCN(CC)CCNC(=O)c1ccc(NC(=O)C2CC(=O)N(CCc3ccc(OC)c(OC)c3)C2)cc1 (configuration not stated),i
C=CCOc1c(Cl)cc(CNc2ccc(N(C)C)cc2)cc1OC,i
Oc1ccc(C[C@H]2CNCCN2CCCCC2CCCCC2)cc1,i
Cc1ccc(C)c(S(=O)(=O)C(C#N)c2nc3ccccc3nc2N2CCCC2)c1 (configuration not stated),i
CCc1nn(CCCC(=O)NCc2ccccc2Br)c(=O)c2cc3occc3n12,i
C=C(C)C(=O)Nc1cccc(C2=NOC3(C2)C[C@@H](C(N)=O)N(C(=O)C2(C)CC2)C3)c1 (some centres not stated),-295.2
COc1ccc(CN(C)C(C)C(=O)Nc2ccc(S(=O)(=O)N3CCCC3)cc2)c(OC)c1OC (configuration not stated),-83.3
COC(=O)C1=C(C)N(CC2CC2)C(=NCc2cccc(C(F)(F)F)c2)N[C@H]1c1ccccc1,i
COc1ccc(-c2cc(=O)[nH][nH]2)cc1OC,i
Cc1noc(C)c1S(=O)(=O)N1CCN(C(c2ccccc2)c2ccc(Cl)cc2)CC1 (configuration not stated),-108.2
O=C(NNc1cc(N2CCOCC2)nc(N2CCOCC2)n1)c1ccc([N+](=O)[O-])cc1,i
Cc1ccc2cc(C(c3nnnn3Cc3ccccc3)N3CCc4ccccc43)c(=O)[nH]c2c1 (configuration not stated),i
O=C1NC(Cc2ccc(O)cc2)c2nc3ccc(Cl)cc3c(=O)n2-c2ccc(Cl)cc21 (configuration not stated),-42.1
S=c1[nH]c2cc(Cl)c3cccnc3c2o1,i
SMILES,Apaf-1 act
CCOC(=O)c1ccc(N2CSC3=C(C#N)C(c4ccc(OC)cc4OC)CC(=O)N3C2)cc1 (configuration not stated),i
CCOC(=O)c1c(NC(=O)N/N=C/c2ccc(O)c(OC)c2)sc(C(C)=O)c1C,-63.1
O=C(CCS(=O)(=O)c1ccc(Br)cc1)N1CCCCCC1,-283.3
CC[C@H](C)Cc1cn([C@@H](CCCN=C(NC(=O)OC(C)(C)C)NC(=O)OC(C)(C)C)C(=O)NCCCCCCCCCCC(=O)N2CCN(C(=O)OC(C)(C)C)CC2)nn1,i
Nc1cccnc1Sc1cccc(Cl)c1,i
COc1ccc2ccccc2c1C(O)c1nccn1C (configuration not stated),i
CCOC(=O)C1=C(C)OC2(O)c3ccccc3C(=O)C12O (configuration not stated),i
COc1ccccc1Oc1c(C)oc2c(CN3CCN(C)CC3)c(O)ccc2c1=O,-594.9
Oc1cccc2c(NC(=S)Nc3ccc(SC(F)F)cc3)cccc12,i
O=C(NCCCn1ccnc1)c1noc2c1CCc1ccccc1-2,i
Cc1nn(CCc2nn[nH]n2)c2nc(-c3ccc(C4CCCCC4)cc3)cc(C(F)(F)F)c12,i
c1ccc2c(C[C@@H]3CNCCN3CCCCC3CCCCC3)cccc2c1,i
CC(NCc1ccc(OCc2ccc(Cl)cc2)cc1)C(O)c1ccccc1 (configuration not stated),i
O=C(NC(C(=O)N/N=C/c1cc([N+](=O)[O-])ccc1O)c1n[nH]c(=O)c2ccccc12)c1ccccc1 (configuration not stated),-438.5
COc1ccccc1C1/C(=C(\O)c2ccc3c(c2)OCCO3)C(=O)C(=O)N1CCCn1ccnc1 (configuration not stated),i
CCCCN1CC[C@H]2C=CC[C@@H](C(=O)N3CCOCC3)[C@H]2C1=O,-437.1

# From PubChem
